Results as given in ChEMBL document CHEMBL1132954, “Synthesis and structure-activity relationships of chiral allosteric modifiers of hemoglobin” (2000).
Values joined by “and” are separate entries in the source; they are usually repeats but may differ in a detail not shown here. Equal entries are not always repeated.

Molecular target: T1, Hemoglobin HbA (Homo sapiens) (UniProt P69905+P68871)
Experiment: Ratio of P50e to P50c (P50 control value with no effector present, 5 mmHg)
Format: functional
Procedure, shortened: (§1)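 Purified stripped human adult Hb in 50 mM bis-Tris, 100 mM NaCl, pH 7.2, at 60-70 µM heme, with effector at 0.5 mM. Catalase and EDTA were added, and the sample was saturated with carbogen. The curve was recorded on a Hemox analyzer as O₂ pressure was lowered over 45-60 min, with saturation read at 577/586.2 nm. P50 came from linear regression of 40-60% saturation points. Single runs, each with its own no-effector control.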

T1 sequence (P68871 2-147 partner limits assumed): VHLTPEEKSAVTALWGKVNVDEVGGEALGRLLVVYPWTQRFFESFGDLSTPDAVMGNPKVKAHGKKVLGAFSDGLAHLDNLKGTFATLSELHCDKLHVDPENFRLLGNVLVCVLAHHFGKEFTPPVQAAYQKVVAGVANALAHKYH
T1 sequence (P69905 2-142 limits assumed): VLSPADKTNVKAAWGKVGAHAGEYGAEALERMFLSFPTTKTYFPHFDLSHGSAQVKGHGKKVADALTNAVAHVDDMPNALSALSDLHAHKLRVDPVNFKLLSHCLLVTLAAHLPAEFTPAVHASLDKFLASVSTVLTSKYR

SMILES | P50e/P50c
Cc1cc(C)cc(NC(=O)Cc2ccc(OC3(C(=O)O)CCOCC3)cc2)c1 | 1.5
CCC(Oc1ccc(CC(=O)Nc2cc(C)cc(Cl)c2)cc1)C(=O)O (stereo not drawn) | 2.6
CCC(C)(Oc1ccc(CC(=O)Nc2cc(C)cc(C)c2)cc1)C(=O)O (stereo in doubt; 10) | 2.7
COCC(C)(Oc1ccc(CC(=O)Nc2cc(C)cc(C)c2)cc1)C(=O)O (stereo not drawn) | 1.7
Cc1cc(Cl)cc(NC(=O)Cc2ccc(OC(C)C(=O)O)cc2)c1 (stereo not drawn) | 1.9
CCC(C)(Oc1ccc(CC(=O)Nc2cc(C)cc(Cl)c2)cc1)C(=O)O (stereo not drawn) | 3.3
Cc1cc(C)cc(NC(=O)Cc2ccc(OC(F)C(=O)O)cc2)c1 (stereo not drawn) | 1.2
CC1CCC(Oc2ccc(CC(=O)Nc3ccc4c(c3)CCC4)cc2)(C(=O)O)C1 (stereo not drawn) | 2.5
CCCCC(Oc1ccc(CC(=O)Nc2cc(C)cc(C)c2)cc1)C(=O)O (stereo not drawn) | 3.4
CC1CCCC1(Oc1ccc(CC(=O)Nc2ccc3c(c2)CCC3)cc1)C(=O)O (stereo not drawn) | 2.8
Cc1cc(C)cc(NC(=O)Cc2ccc(OC(C)C(=O)O)cc2)c1 (single isomer, unassigned; (-)) | 1.3
CCC(C)(Oc1ccc(CC(=O)Nc2cc(C)cc(C)c2)cc1)C(=O)O (stereo in doubt; (-)-10) | 2.1
CC(Oc1ccc(CC(=O)Nc2ccc3c(c2)CCC3)cc1)C(=O)O (stereo not drawn) | 1.3
CCC(Oc1ccc(CC(=O)Nc2ccc3c(c2)CCC3)cc1)C(=O)O (stereo not drawn) | 1.8
Cc1cc(C)cc(NC(=O)Cc2ccc(OC(C)C(=O)O)cc2)c1 (racemic) | 1.9
Cc1cc(Cl)cc(NC(=O)Cc2ccc(OC(C)(C)C(=O)O)cc2)c1 | 4.4
Cc1cc(C)cc(NC(=O)Cc2ccc(OC(C)C(=O)O)cc2)c1 (single isomer, unassigned; (+)) | 2
Cc1cc(Cl)cc(NC(=O)Cc2ccc(OC3(C(=O)O)CCCC3C)cc2)c1 (stereo not drawn) | 4.4
Cc1cc(Cl)cc(NC(=O)Cc2ccc(OC3(C(=O)O)CCC(C)C3)cc2)c1 (stereo not drawn) | 2.8
Cc1cc(C)cc(NC(=O)Cc2ccc(O[C@@]3(C(=O)O)CCO[C@@H]3C)cc2)c1 | 1.5

Molecular target: T1, Hemoglobin HbA (Homo sapiens)
Experiment: Oxygen pressure at which hemoglobin is 50% saturated with oxygen in the presence of the effector.
Format: functional
Procedure, shortened: as §1

SMILES | P50e
Cc1cc(C)cc(NC(=O)Cc2ccc(OC3(C(=O)O)CCOCC3)cc2)c1 | 7.6 mmHg
CCC(Oc1ccc(CC(=O)Nc2cc(C)cc(Cl)c2)cc1)C(=O)O (stereo not drawn) | 13.1 mmHg
CCC(C)(Oc1ccc(CC(=O)Nc2cc(C)cc(C)c2)cc1)C(=O)O (stereo in doubt; 10) | 13.3 mmHg
COCC(C)(Oc1ccc(CC(=O)Nc2cc(C)cc(C)c2)cc1)C(=O)O (stereo not drawn) | 8.4 mmHg
Cc1cc(Cl)cc(NC(=O)Cc2ccc(OC(C)C(=O)O)cc2)c1 (stereo not drawn) | 9.4 mmHg
CCC(C)(Oc1ccc(CC(=O)Nc2cc(C)cc(Cl)c2)cc1)C(=O)O (stereo not drawn) | 16.6 mmHg
Cc1cc(C)cc(NC(=O)Cc2ccc(OC(F)C(=O)O)cc2)c1 (stereo not drawn) | 5.9 mmHg
CC1CCC(Oc2ccc(CC(=O)Nc3ccc4c(c3)CCC4)cc2)(C(=O)O)C1 (stereo not drawn) | 12.7 mmHg
CCCCC(Oc1ccc(CC(=O)Nc2cc(C)cc(C)c2)cc1)C(=O)O (stereo not drawn) | 17 mmHg
CC1CCCC1(Oc1ccc(CC(=O)Nc2ccc3c(c2)CCC3)cc1)C(=O)O (stereo not drawn) | 13.8 mmHg
Cc1cc(C)cc(NC(=O)Cc2ccc(OC(C)C(=O)O)cc2)c1 (single isomer, unassigned; (-)) | 6.6 mmHg
CCC(C)(Oc1ccc(CC(=O)Nc2cc(C)cc(C)c2)cc1)C(=O)O (stereo in doubt; (-)-10) | 10.5 mmHg
CC(Oc1ccc(CC(=O)Nc2ccc3c(c2)CCC3)cc1)C(=O)O (stereo not drawn) | 6.3 mmHg
CCC(Oc1ccc(CC(=O)Nc2ccc3c(c2)CCC3)cc1)C(=O)O (stereo not drawn) | 9.1 mmHg
Cc1cc(C)cc(NC(=O)Cc2ccc(OC(C)C(=O)O)cc2)c1 (racemic) | 9.3 mmHg
Cc1cc(Cl)cc(NC(=O)Cc2ccc(OC(C)(C)C(=O)O)cc2)c1 | 21 mmHg
Cc1cc(C)cc(NC(=O)Cc2ccc(OC(C)C(=O)O)cc2)c1 (single isomer, unassigned; (+)) | 9.8 mmHg
Cc1cc(Cl)cc(NC(=O)Cc2ccc(OC3(C(=O)O)CCCC3C)cc2)c1 (stereo not drawn) | 21.9 mmHg
Cc1cc(Cl)cc(NC(=O)Cc2ccc(OC3(C(=O)O)CCC(C)C3)cc2)c1 (stereo not drawn) | 14 mmHg
Cc1cc(C)cc(NC(=O)Cc2ccc(O[C@@]3(C(=O)O)CCO[C@@H]3C)cc2)c1 | 7.7 mmHg

Test system: not listed separately
Experiment: Hill coefficient at 50% saturation in the presence of effector

SMILES | Hill coefficient (n50)
Cc1cc(C)cc(NC(=O)Cc2ccc(OC3(C(=O)O)CCOCC3)cc2)c1 | 2.4
CCC(Oc1ccc(CC(=O)Nc2cc(C)cc(Cl)c2)cc1)C(=O)O (stereo not drawn) | 2.6
CCC(C)(Oc1ccc(CC(=O)Nc2cc(C)cc(C)c2)cc1)C(=O)O (stereo in doubt; 10) | 2.4
COCC(C)(Oc1ccc(CC(=O)Nc2cc(C)cc(C)c2)cc1)C(=O)O (stereo not drawn) | 2.4
Cc1cc(Cl)cc(NC(=O)Cc2ccc(OC(C)C(=O)O)cc2)c1 (stereo not drawn) | 2.6
CCC(C)(Oc1ccc(CC(=O)Nc2cc(C)cc(Cl)c2)cc1)C(=O)O (stereo not drawn) | 2.5
Cc1cc(C)cc(NC(=O)Cc2ccc(OC(F)C(=O)O)cc2)c1 (stereo not drawn) | 2.5
CC1CCC(Oc2ccc(CC(=O)Nc3ccc4c(c3)CCC4)cc2)(C(=O)O)C1 (stereo not drawn) | 2.6
CCCCC(Oc1ccc(CC(=O)Nc2cc(C)cc(C)c2)cc1)C(=O)O (stereo not drawn) | 2.5
CC1CCCC1(Oc1ccc(CC(=O)Nc2ccc3c(c2)CCC3)cc1)C(=O)O (stereo not drawn) | 2.6
Cc1cc(C)cc(NC(=O)Cc2ccc(OC(C)C(=O)O)cc2)c1 (single isomer, unassigned; (-)) | 2.5 and 2.2
CCC(C)(Oc1ccc(CC(=O)Nc2cc(C)cc(C)c2)cc1)C(=O)O (stereo in doubt; (-)-10) | 2.3
CC(Oc1ccc(CC(=O)Nc2ccc3c(c2)CCC3)cc1)C(=O)O (stereo not drawn) | 2.7
CCC(Oc1ccc(CC(=O)Nc2ccc3c(c2)CCC3)cc1)C(=O)O (stereo not drawn) | 2.6
Cc1cc(C)cc(NC(=O)Cc2ccc(OC(C)C(=O)O)cc2)c1 (racemic) | 2.6 and 2
Cc1cc(Cl)cc(NC(=O)Cc2ccc(OC(C)(C)C(=O)O)cc2)c1 | 2.4
Cc1cc(C)cc(NC(=O)Cc2ccc(OC(C)C(=O)O)cc2)c1 (single isomer, unassigned; (+)) | 2.6 and 1.9
Cc1cc(Cl)cc(NC(=O)Cc2ccc(OC3(C(=O)O)CCCC3C)cc2)c1 (stereo not drawn) | 2.4
Cc1cc(Cl)cc(NC(=O)Cc2ccc(OC3(C(=O)O)CCC(C)C3)cc2)c1 (stereo not drawn) | 2.4
Cc1cc(C)cc(NC(=O)Cc2ccc(O[C@@]3(C(=O)O)CCO[C@@H]3C)cc2)c1 | 2.8

Test system: not listed separately
Experiment: The difference between P50e and P50c tested.
Format: functional
Procedure, shortened: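 Heparinized whole blood from healthy volunteers, kept on ice, was given the effector sodium salt from a 200 mM DMSO stock to 5.0 mM final. It was tonometered about 10-12 min at 37 °C and equilibrated at 20%, 40% and 60% O₂. pH, pCO₂, pO₂ and sO₂ were read by blood gas analyzer and co-oximeter, at least in duplicate. ΔP50 = P50e − P50c.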

SMILES | ΔP50 (P50e minus P50c)
Cc1cc(C)cc(NC(=O)Cc2ccc(OC(C)C(=O)O)cc2)c1 (single isomer, unassigned; (-)) | 12.3 mmHg
Cc1cc(C)cc(NC(=O)Cc2ccc(OC(C)C(=O)O)cc2)c1 (racemic) | 18.2 mmHg
Cc1cc(C)cc(NC(=O)Cc2ccc(OC(C)C(=O)O)cc2)c1 (single isomer, unassigned; (+)) | 20.7 mmHg
